Results as given in ChEMBL document CHEMBL1152561, “Evaluation of delocalized lipophilic cationic dyes as delivery vehicles for photosensitizers to mitochondria” (Bioorg Med Chem, 2009).
pIC50: −log10 of the molar value. Active and inactive are the calls of the source. No cut-off for these calls is given here.

How the values were obtained:
[1] = n-Octanol-phosphate buffer partition coefficient, log D at pH 7.4 by shake-flask method; format: physicochemical
Summary of the method: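 Dye was added to saturation in equal volumes (2 mL) of n-octanol and pH 7.4 phosphate buffer. The mixture was sonicated 30 min and left to settle 4 h. Each layer was diluted in dichloromethane and absorbance measured. Log D7.4 was taken from the ratio of absorbances between the two layers.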

[2] = test system: R3230AC; assay: Phototoxicity in rat R3230AC cells irradiated with halogen lamp pretreated 24 hrs before irradiation by MTT assay; format: functional, cell-based; conditions: light or radiation study
Summary of the method: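 Cells were seeded at 1.0–1.5 × 10^4 per well, grown 24 h, then given 1–20 µM dye in complete medium for 24 h. After two saline rinses, cells in clear medium were irradiated with halogen broadband light (400–850 nm, water-filtered) at 3 mW cm−2 for 1 h while orbiting. They were refed and grown 24 h more. Viability was read by MTT as a percentage of light-exposed dye-free controls.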

[3] = test system: R3230AC; assay: Cellular uptake in rat R3230AC cells measured per cell at 10 uM after 24 hrs; format: ADME, cell-based
Summary of the method: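 R3230AC cells were grown in α-MEM with 10% bovine growth serum at 37 °C and 5% CO2. Dyes were diluted from 2 mM DMSO stocks. Intracellular dye content was measured by fluorescence at dye-appropriate excitation and emission wavelengths and converted using a fluorescence calibration curve.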

[4] = test system: R3230AC; assay: Cytotoxicity against rat R3230AC cells up to 20 uM for 24 hrs in dark; format: functional, cell-based
[5] = test system: R3230AC; assay: Stability in rat R3230AC cell lysate at 10 uM after 24 hrs; format: ADME, cell-based
Summary of the method: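 Cells seeded at 2.0–3.0 × 10^4 per well were grown 24 h, then exposed to dye in complete medium for 24 h. After two 0.9% NaCl rinses, cells were lysed in DMSO. Fluorescence (excitation 550 nm, emission 555–750 nm) was compared with dye in DMSO, including the ratio of the 580 and 650 nm peaks.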

With `CN(C)c1ccc2cc3ccc(N(C)C)cc3nc2c1` the logD [1] was -0.99 and the pIC50 [2] was 5.64.

For `CCN(CC)c1ccc2c(-c3ccccc3C(=O)O)c3ccc(=[N+](CC)CC)cc-3oc2c1` [RHODAMINE B], the logD [1] was 2.2.

Compound `CN(C)c1ccc2cc3ccc(N(C)C)cc3[n+](CCCOc3ccc(-c4c5nc(c(-c6ccccc6)c6ccc([nH]6)c(-c6ccccc6)c6nc(c(-c7ccccc7)c7ccc4[nH]7)C=C6)C=C5)cc3)c2c1.[I-]` has a logD [1] of 0.79, an Activity [3] of 68.2 fmol and a pIC50 [2] of 5.48.

For `CCN(CC)c1ccc2c(-c3ccccc3C(C)=O)c3ccc(=[N+](CC)CC)cc-3oc2c1`, the Activity [4] was “inactive”.

In the case of `Oc1ccc(-c2c3nc(c(-c4ccccc4)c4ccc([nH]4)c(-c4ccccc4)c4nc(c(-c5ccccc5)c5ccc2[nH]5)C=C4)C=C3)cc1`, the Activity [4] was “inactive”, the logD [1] was 2.3 and the Activity [3] was 5.6 fmol.

With `CCN(CC)c1ccc2c(-c3ccccc3C(=O)OCCCOc3ccc(-c4c5nc(c(-c6ccccc6)c6ccc([nH]6)c(-c6ccccc6)c6nc(c(-c7ccccc7)c7ccc4[nH]7)C=C6)C=C5)cc3)c3ccc(=[N+](CC)CC)cc-3oc2c1.[I-]` the Activity [4] was “inactive”, the logD [1] was 3.53 and the pIC50 [2] was 5.40. The Stability [5] was “Stable”.
